CAL PDZ FP-1: CAL PDZ peptide-binding inhibitors, primary screen, biochemical, fluorescence polarization, Cer-tagged CAL PDZ, HTS. inhibition, % at 20 µM. hit rate 0.02% among 330,000. purified CAL PDZ, TMR-peptide fluorescence polarization, 1 h. Golgi-associated PDZ and coiled-coil motif-containing protein (Homo sapiens), Q9HD26;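 active = highest replicate inhibition of at least 40%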;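 also: plate controls were DMSO neutral control wells for no effect and unlabeled competitor peptide control wells for full effect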
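Material: tagged CAL PDZ protein CerCALP, purified; buffer or medium: sodium phosphate/NaCl buffer pH 7.4 with TCEP, IgG, Thesit; also added: fluorescent TMR peptide probe; schedule: 1 h incubation at room temperature before polarization reading; technique: fluorescence polarization from S- and P-plane intensities, G-factor corrected; control set: unlabelled peptide and DMSO controls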
PglD DTNB: C. jejuni PglD acetyltransferase inhibitors, primary screen, biochemical, DTNB colorimetric, single point; purified PglD enzyme, DTNB colorimetric CoA detection; hit rate 0.098% among 360,000; AID 602405, 2012; inhibition, % at 12.5 µM; in the data active = inhibition above about 16%, passing the limit was not always enough
CAL PDZ FP-2: untagged CAL PDZ binding inhibitors, primary screen, biochemical, fluorescence polarization, HTS | Golgi-associated PDZ and coiled-coil motif-containing protein (Homo sapiens), Q9HD26 | purified CAL PDZ, TMR-peptide fluorescence polarization, 1 h | inhibition, % at 24.9 µM | hit rate 0.92% among 300,000 | AID 602252, 2012;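 active = mean inhibition of at least 30% with at least half of replicates also reaching 30%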;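 also: 0% = DMSO neutral control and 100% = excess unlabeled competitor peptide PRC23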
Cneo AK release: Cryptococcus neoformans cell lysis inducers, primary screen, AK release luminescence, single concentration | hit rate 0.2% among 360,000 | lysis activity, % at 15 µM | AID 651654, 2012 | C. neoformans lysis, adenylate kinase release luminescence, 4 h; normalised: neutral wells 0, clomiphene wells 100;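 active = mean lysis activity across replicates of at least 80%, whatever share of replicates individually reach that level; inactive = mean lysis activity below 80%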
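Test system: log-phase Cryptococcus neoformans yeast cells; Quantity: yeast cell density of 5 × 10^6 cells/mL; Buffer or medium: YPD; Doses: single compound concentration per well; Timing: 4 h at 37 °C static, read 1 h later; Measured by: AK luminescence; Read-out basis: lysis from increased AK signal; Control set: Clomiphene as positive control.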
miR-122 sensor: miR-122 Renilla sensor signal increase in Huh7, primary screen, miR-122 inhibitor project, cell-based, single point, plate reader; hit rate 0.3% among 340,000; activation (reporter increase), % at 12.5 µM; Huh7 miR-122 Renilla luciferase sensor, 48 h; neutral wells = 0, positive control = 100;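 active = mean replicate activation score at least 90 and every replicate individually at or above 90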;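 also: higher luciferase means less miR-122 activity so hits act as miR-122 inhibitors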
* marks the source's active call; other numbers are inactive results; · = no result given; [ ] = dose if it differs, or a comment. Sampled rows, rich in hits. Any-hit rate of the full collection: about 1.1%.

SMILES	CAL PDZ FP-1	PglD DTNB	CAL PDZ FP-2	Cneo AK release	miR-122 sensor
CCN(C(=O)COC(=O)c1ccc([N+](=O)[O-])o1)C1CCCCC1	0.9	-4.8	125.5*	5.4	-9.2
COc1ccc(-c2cccc(-c3cc(=O)oc4cc(OC)cc(OC)c34)c2)cc1	-2.0	2.9	-4.7	3.7	104.1*
Cc1ccc(-n2ccnc(SCC(=O)NC3CCCCC3)c2=O)cc1F	-0.5	2.3	0.1	6.0	·
CC(C)CCC(CCN1CCCC1)c1ccc2c(c1)OCO2 (stereo unspecified)	-1.0	-1.0	74.4*	2.0	-5.0
O=C(Nc1c(F)cc(F)cc1Br)c1cc(-c2ccccc2)on1	-1.1	-3.9	80.4*	-2.5	0.2
CC(Oc1ccccc1)c1ccnn1S(=O)(=O)c1ccccc1 (stereo unspecified)	-0.5	10.6	1.1	-1.7	·
C[C@@H]1CN([C@H](C)CO)C(=O)c2cccc(NC(=O)c3ccncc3)c2O[C@@H]1CN(C)Cc1ccc(-c2ccccc2)cc1	·	5.5	·	100.8*	55.5[16.7 µM]
Cc1ccc(CSc2nnc(-c3ccncc3)n2C)cc1	-4.1	·	-1.8	·	8.4
CCCCN(CC)CCCNC(=O)c1cn(C)c(=O)c2c1c1ccccc1n2C	·	-10.9	36.8*	-0.6	·
COc1ccc(S(=O)(=O)N2CCC(C(=O)NCCC(=O)Nc3cccc(Cl)c3)CC2)cc1	-1.6	-4.8	40.7*	-0.5	-3.4
CCOC(=O)C1CCCN(C(=O)c2ccc3ccccc3c2)CC1 (stereo unspecified)	·	-3.1	·	4.1	2.7
Cc1ccccc1NC(=S)NCc1ccc(F)cc1	-0.9	-5.4	-2.9	0.1	3.1
O=C(NC(N1CCOCC1)C(Cl)(Cl)Cl)c1ccc(F)cc1 (stereo unspecified)	0.7	·	75.5*	·	·
CCNC(=O)Nc1ccc2c(c1)C(=O)N(C)[C@@H]1CC[C@H](CC(=O)NCc3ccccc3F)O[C@@H]1CO2	·	3.6	·	4.6	16.7[16.7 µM]
Cc1ccc(S(=O)(=O)NCCC(=O)NC(C)CCc2ccccc2)cc1 (stereo unspecified)	-0.4	0.0	70.9*	1.7	-0.8
CCCCCCn1c(=O)n2n(c1=O)C[C@]1(OC(=O)NC3CC3)CN(S(=O)(=O)c3ccc(C)cc3)C[C@]1(O)C2	·	-6.3	·	-3.5	-5.2
COc1ccc(C2c3ccc(O)cc3Oc3ncn(CCN4CCOCC4)c(=N)c32)cc1 (stereo unspecified)	-1.3	0.5	-10.4	3.7	-5.4
C[C@@H]1CN([C@H](C)CO)C(=O)c2cc(C3=CCCC3)cnc2O[C@H]1CN(C)C(=O)CN(C)C	·	-0.6	·	-2.0	13.7[16.7 µM]
CCC1CCCCN1CCCNC(=O)c1c(O)nc2ccccn2c1=O (stereo unspecified)	-1.2	-0.1	78.3*	1.3	-2.2
COc1ccc(CC2CCOC2=O)cc1 (stereo unspecified)	0.3	3.4	62.0*	2.2	-3.5
COc1ccc(S(=O)(=O)N2C[C@H](O)COC[C@@H]3O[C@@H](CC(=O)N[C@H]4CCN(Cc5ccccc5)C4)CC[C@H]32)cc1	·	2.4	·	5.2	-1.9[16.7 µM]
C[C@@H]1CN([C@@H](C)CO)C(=O)c2cc(NC(=O)CCC(F)(F)F)ccc2O[C@@H]1CN(C)S(=O)(=O)c1cn(C)cn1	·	2.5	·	3.4	-2.0[16.7 µM]
CN1C(=O)c2cc(NC(=O)Cc3ccccc3)ccc2OC[C@H]2O[C@@H](CC(=O)NCC3CC3)CC[C@@H]21	·	-0.4	·	-2.0	16.7[16.7 µM]
Cc1ccccc1NC(=O)Cn1nc(C)c2ccccc2c1=O	-0.4	-4.2	34.5*	3.6	0.1
CCOc1ccc(CC(=O)NCC(=O)NCc2cc(=O)n(C)c(=O)n2C)cc1	-1.0	-1.6	-2.0	-0.3	-4.2
SMILES	CAL PDZ FP-1	PglD DTNB	CAL PDZ FP-2	Cneo AK release	miR-122 sensor
Cc1oc(S(=O)(=O)N2CCCCC2)cc1NC(=O)Nc1ccc(F)cc1	-0.6	·	45.4*	·	·
CCCN(CCC)CCCNC(=S)Nc1ccc2nc3n(c(=O)c2c1)CCCCC3	-3.2	·	-1.1	·	·
COc1ccc(CNC(=O)COC(=O)c2ccc3ncsc3c2)cc1OC	-0.6	1.1	-6.2	0.1	·
NC(=O)Cn1cc(/C=N\NS(=O)(=O)c2ccc(F)cc2)c2ccccc21	0.2	2.2	35.0*	-0.8	135.3*
COc1ccccc1CC(=O)Nc1cccc(C)n1	17.1	-4.1	57.6*	0.7	-1.9
COc1ccc(CCn2nc(C)c([N+](=O)[O-])c2C)cc1	0.6	-5.5	37.9*	-1.0	-10.0
CCCNC(=O)c1onc(CSc2ccc(F)cc2)c1C(=O)NCCOC	0.6	-1.3	-1.5	-1.0	-0.7
Cc1ccc(C(=O)NCc2ccco2)cc1S(=O)(=O)Nc1cccc(C)c1C	0.3	0.7	-4.7	2.7	244.3*
O=C(CNCC1CCCO1)Nc1ccc([N+](=O)[O-])cc1C(=O)Nc1ccccc1F (stereo unspecified)	0.8	2.6	1.7	1.4	10.9
COc1ccc(OCC(=O)Nc2ccc3c(c2)nc(CN2CCCC2)n3C)cc1	-1.0	5.0	58.1*	2.1	0.7
C[C@@H]1CCCCO[C@H](CN(C)Cc2ccc(C(F)(F)F)cc2)[C@@H](C)CN([C@@H](C)CO)C(=O)c2cc(NC(=O)NC3CCCCC3)ccc2O1	·	1.3	·	1.5	-2.6[16.7 µM]
CCCOc1ccc(C(=O)O)cc1	1.0	5.4	76.5*	-0.8	-0.3
Cc1ccc(S(=O)(=O)N(C)C[C@@H]2Oc3ccc(NS(=O)(=O)c4ccc(Cl)cc4)cc3CC(=O)N([C@H](C)CO)C[C@@H]2C)cc1	·	1.3	·	1.4	-0.3[16.7 µM]
O=C(NCCN1CCN(C(=O)c2ccccc2Cl)CC1)C(=O)NCc1ccccc1	-0.7	5.7	48.0*	-0.7	·
CCCN(C)C[C@H]1Oc2ncc(-c3ccncc3)cc2C(=O)N([C@@H](C)CO)C[C@@H]1C	·	3.9	·	1.6	-3.5[16.7 µM]
Cc1oc(-c2ccccc2)nc1C(=O)OCC(=O)NC(=O)NCC(C)C	-0.1	0.7	36.8*	6.3	-2.6
CC(C)CNC(=O)COC(=O)c1n[nH]c2ccccc12	8.1	·	60.9*	·	·
